Measured values reported in paper PMC11309612 (Medicine, 2024).
“And” between values parts separate entries of the source, which are not always exact repeats. Identical values can stand only once. Like-named read-outs stand apart in the source and are kept apart here.

Columns and labels:
[1] = test system: U-87 MG human glioblastoma cells; experiment: WST-1 antiproliferative assay in U-87 MG cells; assay type: cell-based; conditions: for IC50: read-out: IC50 according to WST-1 results; for % viability value at the highest concentration: WST-1, highest concentration (500 µM)
In short: (§1)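 U-87 MG glioblastoma cells or BJ foreskin fibroblasts were seeded at 3 × 10^3 per well and left 24 h. Test compound, freshly diluted in medium, was applied at 0.97–500 µM (ten concentrations) for 24 or 48 h. WST-1 reagent was added per kit and absorbance read at 540 nm. There were 7 wells per concentration and 3 independent experiments. The 0.1% DMSO control was set to 100% viability, and IC50 was derived from the % viability values.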

[2] = test system: BJ human healthy fibroblast cells; experiment: WST-1 cytotoxicity assay in BJ cells; assay type: cell-based; conditions: for IC50: read-out: IC50 according to WST-1 results
In short: as §1

U-87 MG cells [3] = experiment: Annexin V and Propidium iodide staining apoptosis assay in flow cytometry; assay type: cell-based, human; conditions: for Increase of late apoptotic effects compared to U-87 MG control group: IC50 concentration, 48th hour
In short: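 U-87 MG cells were cultured in EMEM with 10% FBS, 1% penicillin-streptomycin and 1% L-glutamine at 37°C in 5% CO2. Cells were exposed for 48 h to 150 μM test compound or 45 μM comparator, with 0.1% DMSO as control. They were detached, pelleted and washed twice in cold PBS. Annexin V/PI staining ran 20 min at room temperature in the dark, then binding buffer was added and flow cytometry was read within 30 min. Quadrant %, n = 3, mean ± SD.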

U-87 MG cells [4] = experiment: Mitochondrial membrane integrity; assay type: cell-based, human; conditions: for Increase of mitochondrial depolarization levels compared to the control: IC50 concentration, 48th hour; for JC-1-positive cells % (lower quadrant), mitochondrial depolarization: JC-1, IC50 concentration, n = 3, mean ± SD, control 12.3 ± 2.0
In short: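 U-87 MG cells were treated for 48 h with 150 μM test compound or 45 μM comparator, with 0.1% DMSO as control. Cells were pelleted at 1200 rpm for 5 min and incubated in JC-1 working solution for 15 min at 37°C. They were washed, resuspended in kit assay solution and read by flow cytometry. Upper-quadrant (viable) and lower-quadrant (JC-1-positive, depolarised) percentages were recorded; n = 3, mean ± SD.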

U-87 MG cells [5] = experiment: Caspase-3 activation in flow cytometry; assay type: cell-based, human; conditions: for Caspase-3 levels compared to the control / Caspase-3-positive cells % (lower right quadrant): IC50 concentration; for Caspase-3 levels compared to the control: 48th hour; for Caspase-3-positive cells % (lower right quadrant): n = 3, mean ± SD, control 0.6 ± 0.3
In short: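 U-87 MG cells were seeded at 1 × 10^5 per well in 6-well plates and exposed for 48 h to 150 μM test compound or 45 μM comparator, with 0.1% DMSO as control. After a PBS wash, cells were fixed and permeabilised with cytofix/cytoperm for 20 min on ice, then stained with PE rabbit anti-active caspase-3 for 30 min at room temperature. Flow cytometry gave quadrant %; n = 3, mean ± SD.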

IC50 ([1]; U-87 MG cells, 24 h incubation) [µM]	IC50 ([1]; U-87 MG cells, 48 h incubation) [µM]	SMILES	IC50 ([1]; Homo sapiens, U-87 MG, 24 h) [µM]	IC50 ([1]; Homo sapiens, U-87 MG, 48 h) [µM]	IC50 ([2]; Homo sapiens, BJ, 24 h) [µM]	IC50 ([2]; Homo sapiens, BJ, 48 h) [µM]	viability at 45.68 µM (U-87 MG cells [3]; Homo sapiens, U-87 MG, read-out: Viable cells % (lower left quadrant)) [%]	Increase of late apoptotic effects compared to U-87 MG control group (U-87 MG cells [3])	viability at 45.68 µM (U-87 MG cells [4]; Homo sapiens, U-87 MG, 48 h, read-out: Viable cells % (upper quadrant)) [%]	Increase of mitochondrial depolarization levels compared to the control (U-87 MG cells [4])	JC-1-positive cells % (lower quadrant), mitochondrial depolarization (U-87 MG cells [4]; 48 h)	viability at 45.68 µM (U-87 MG cells [5]; Homo sapiens, U-87 MG, 48 h, read-out: Viable cells % (lower left quadrant)) [%]	Caspase-3 levels compared to the control (U-87 MG cells [5])	Caspase-3-positive cells % (lower right quadrant) (U-87 MG cells [5]; 48 h) [%]	% viability value at the highest concentration ([1]; U-87 MG, 24 hours) [%]	% viability value at the highest concentration ([1]; U-87 MG, 48 hours) [%]	IC50 ([2]; BJ cells, 24 h incubation) [µM]	IC50 ([2]; BJ cells, 48 h incubation) [µM]	Cytotoxic effect on BJ cells ([2]; WST-1, especially at the 48th hour)
–	–	O=NN(CCCl)C(=O)NCCCl [Carmustine, carmustine]	40.6	45.7	144	81.4	57.6 ± 6.96	approximately 3 times	41.4 ± 3.8	~4.7 times	58.6 ± 3.80%	96.2 ± 0.9	did not show any difference	3.8 ± 1.0	–	–	–	–	–
256	150	NC(=O)[C@H](CCCN=C(N)CCl)NC(=O)c1ccccc1 [Cl-amidine, chlorine-amidine]	–	–	–	–	–	2.5 times	–	approximately 4.5 times	54.7% and 54.7 ± 11.60%	–	did not show any difference	2.8 ± 0.9	41.16	35.64	604	549	–
–	–	O=P1(N(CCCl)CCCl)NCCCO1 (stereo not shown) [Cyclophosphamide, cyclophosphamide]	581	580	650	3970	–	–	–	–	–	–	–	–	–	–	–	–	did not have a cytotoxic effect
